Measured values taken from ChEMBL document CHEMBL1131043, “Nucleosides and nucleotides. 175. Structural requirements of the sugar moiety for the antitumor activities of new nucleoside antimetabolites, 1-(3-C-ethynyl-beta-D-ribo-pentofuranosyl)cytosine and -uracil1” (J Med Chem, 1998).
pIC50: −log10 of the molar value.

Legend:
KB [1] = experiment: Concentration required to inhibit 50% of human epidermoid KB cell growth was measured(in vitro) using MTT assay.; format: functional, cell-based
Method in brief: (§1)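 Cells seeded at 2 × 10³/well, cultured with or without test nucleoside for 72 h, then 4 h further with MTT. Formazan dissolved in DMSO, OD read at 540 nm. % inhibition = [1 − OD sample/OD control] × 100; IC50 taken as concentration giving 50% growth inhibition. S-180 cytotoxicity run by the same method.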

L1210 = experiment: Concentration required to inhibit 50% of murine leukemia L1210 cell growth was measured(in vitro) using MTT assay.; format: functional, cell-based, Mus musculus; method in brief: as §1
KB [2] = experiment: The concentration required to inhibit 50% of human epidermoid KB cell growth was measured(in vitro) using MTT assay.; format: functional, cell-based; method in brief: as §1
Sarcoma-180 [3] = experiment: Cytotoxicity against sarcoma -180 cells was measured by […].; format: functional, cell-based; conditions: Mus musculus; method in brief: as §1
Sarcoma-180 [4] = experiment: Phosphorylation by uridine/cytidine kinase(UCK) from mouse sarcoma -180 ascites cells was measured.; format: functional
Method in brief: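 UCK partially purified from mouse Sarcoma-180 ascites cells (ammonium sulfate 30–50%, Sephacryl S-200, hydroxyapatite, DEAE-Sepharose). Reaction: 50 mM Tris-HCl pH 8.0, 10 mM ATP, 10 mM NaF, 5 mM MgCl2, 1 mg/mL BSA, 0.6 mM nucleoside, 37 °C, 15 min (Cyd, Urd) or 60 min (others), stopped by boiling. Tritiated nucleosides: 5'-monophosphate on PEI-cellulose TLC counted; unlabeled: substrate consumption by C18 HPLC at 270 nm. Duplicate means.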

Row | SMILES | pIC50 (KB [1]; Homo sapiens, KB) | pIC50 (L1210; Mus musculus, L1210) | pIC50 (KB [1]; kb) | pIC50 (L1210; l1210) | pIC50 (KB [2]) | pIC50 (Sarcoma-180 [3]) | Phosphorylating activity (Sarcoma-180 [4]) [pmol/min/assay]
1 | O=c1ccn([C@@H]2O[C@H](CO)[C@](O)(C3CC3)[C@H]2O)c(=O)[nH]1 | < 3.46 | < 3.46 |  |  |  |  | 
2 | C#C[C@]1(O)[C@@H](CO)O[C@@H](n2ccc(N)nc2=O)[C@@H]1O |  |  | < 3.46 | < 3.46 |  |  | 
3 | C#C[C@@H]1[C@@H](O)[C@H](n2ccc(=O)[nH]c2=O)O[C@@H]1CO | < 3.46 | < 3.46 |  |  |  |  | 
4 | C#C[C@]1(O)[C@H](O)[C@@H](CO)O[C@H]1n1ccc(N)nc1=O | < 3.46 | < 3.46 |  |  |  |  | 
5 | C#CC[C@@]1(O)[C@@H](CO)O[C@@H](n2ccc(=O)[nH]c2=O)[C@@H]1O |  | < 3.46 |  |  | < 3.46 |  | 
6 | C#C[C@@H]1[C@@H](O)[C@H](n2ccc(N)nc2=O)O[C@@H]1CO | < 3.46 | < 3.46 |  |  |  | < 4.52 | 6.9
7 | Nc1ccn([C@@H]2O[C@H](CO)[C@@H](O)[C@H]2O)c(=O)n1 [CYTIDINE] |  |  |  |  |  |  | 812
8 | Nc1ccn([C@@H]2O[C@H](CO)[C@](O)(C3CC3)[C@H]2O)c(=O)n1 | < 3.46 | < 3.46 |  |  |  |  | 
9 | CC[C@@]1(O)[C@@H](CO)O[C@@H](n2ccc(N)nc2=O)[C@@H]1O | 3.59 | 3.57 |  |  |  | < 4.52 | 0
10 | CCC#C[C@@]1(O)[C@@H](CO)O[C@@H](n2ccc(N)nc2=O)[C@@H]1O | 3.97 | 3.89 |  |  |  | < 4.52 | 0
11 | CCC#C[C@@]1(O)[C@@H](CO)O[C@@H](n2ccc(=O)[nH]c2=O)[C@@H]1O | 3.65 | 3.47 |  |  |  |  | 
12 | C=C[C@@]1(O)[C@@H](CO)O[C@@H](n2ccc(N)nc2=O)[C@@H]1O | 4.13 | 4.22 |  |  |  | < 4.52 | 0
13 | C#CC[C@@]1(O)[C@@H](CO)O[C@@H](n2ccc(N)nc2=O)[C@@H]1O | < 3.46 | < 3.46 |  |  |  |  | 
14 | C#C[C@H]1[C@@H](O)[C@H](n2ccc(=O)[nH]c2=O)O[C@@H]1CO | < 3.46 | < 3.46 |  |  |  |  | 
15 | C#C[C@]1(O)[C@@H](CO)O[C@@H](n2ccc(=O)[nH]c2=O)[C@@H]1O |  |  | < 3.46 | < 3.46 |  | 7.89 | 141
16 | C#CC[C@]1(O)[C@@H](CO)O[C@@H](n2ccc(=O)[nH]c2=O)[C@@H]1O | < 3.46 | < 3.46 |  |  |  |  | 
17 | O=c1ccn([C@@H]2O[C@H](CO)[C@@H](O)[C@H]2O)c(=O)[nH]1 [URIDINE] |  |  |  |  |  |  | 755
18 | CCC[C@@]1(O)[C@@H](CO)O[C@@H](n2ccc(=O)[nH]c2=O)[C@@H]1O | < 3.46 | < 3.46 |  |  |  |  | 
19 | CC#C[C@@]1(O)[C@@H](CO)O[C@@H](n2ccc(N)nc2=O)[C@@H]1O | 4.84 | 4.61 |  |  |  | 4.86 | 160
20 | C#CC[C@]1(O)[C@@H](CO)O[C@@H](n2ccc(N)nc2=O)[C@@H]1O | < 3.46 | < 3.46 |  |  |  |  | 
21 | C=C[C@@]1(O)[C@@H](CO)O[C@@H](n2ccc(=O)[nH]c2=O)[C@@H]1O | 4.29 | 3.83 |  |  |  | < 4.52 | 9.3
22 | CC#C[C@@]1(O)[C@@H](CO)O[C@@H](n2ccc(=O)[nH]c2=O)[C@@H]1O | 4.15 | 3.45 |  |  |  |  | 
23 | C#C[C@@]1(O)[C@H](O)[C@@H](CO)O[C@H]1n1ccc(N)nc1=O [2'-ETHYNYL-D-CYTIDINE] | < 3.46 | < 3.46 |  |  |  |  | 
